# D1 mod = D1 dopamine receptor (human) allosteric modulation | actives 5.9% (n = 58,000) | HEK293 D1, CRE-luciferase, dopamine EC30 potentiation; actives deviate in either direction | P21728 | B-score at 10 µM | AID 641;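 active means luminescence count or its row- and column-corrected plate score outside the 99.7% band of the plate's sample wells, on either side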
# S1P3 ag = S1P3 (human) receptor agonism | S1P3 NFAT-BLA reporter cells, FRET ratio; relative to 1 µM S1P, basal subtracted | actives 0.1% (n = 60,000) | Q99500 | activation, % at 4.5 µM;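 active means activation above the screen-wide mean plus 3 SD, cut at about 4.5% in these data, passing the limit was not always enough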
#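 Material: Human S1P3 NFAT-BLA reporter CHO cells | Incubation: Overnight plating, 4 h compound 37 °C, 2 h substrate RT | Signal: FRET β-lactamase substrate fluorescence, excitation 405 nm, 460/535 nm emission ratio, background-subtracted | Compound: 4.5 µM final, single dose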
# S1P1 ag-PAM = agonists and agonism potentiators of human S1P1 receptor | actives 0.57% (n = 56,000) | S1P1 CRE-bla cells, forskolin, beta-lactamase FRET, potentiator mode; S1P1 agonist co-added at EC20, 2 nM; 100% = saturating reference agonist, 0% = basal | P21453 | activation, % at 9.5 µM;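 active means activation above a cutoff set at the mean activation of all tested compounds plus 3 SD, cut at about 54% in these data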;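 further: forskolin at 4 µM as EC80 and the EC20 agonist is SEW2871; 100% = SEW2871 at its EC100 plus forskolin at EC80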
# Target sequence (P21453 whole entry, looked up): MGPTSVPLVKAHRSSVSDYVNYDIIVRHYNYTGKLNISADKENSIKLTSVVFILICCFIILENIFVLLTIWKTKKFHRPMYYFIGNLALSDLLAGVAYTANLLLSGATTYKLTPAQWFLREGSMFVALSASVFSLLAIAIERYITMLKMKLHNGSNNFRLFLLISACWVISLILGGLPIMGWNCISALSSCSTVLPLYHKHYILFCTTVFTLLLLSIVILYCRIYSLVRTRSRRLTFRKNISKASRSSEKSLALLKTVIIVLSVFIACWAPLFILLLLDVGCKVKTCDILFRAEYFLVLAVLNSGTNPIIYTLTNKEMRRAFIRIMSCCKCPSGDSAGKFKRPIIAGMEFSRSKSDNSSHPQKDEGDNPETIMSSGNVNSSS
# M1 ag = agonists of M1 muscarinic receptor; CHO-M1 cells, Fluo-4 calcium fluorescence, agonist mode; stronger effect = higher value; B-score at 10 µM; actives 3% (n = 64,000);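 active means fluorescence rise, raw or as B-score row- and column-corrected plate score, outside the 99.7% band of its plate's samples, either direction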
# M1 antagonist = blocks the rat M1 muscarinic receptor response to acetylcholine | CHO-M1 cells, Fluo-4 calcium, ACh EC80 antagonist mode; stronger effect = lower value | P08482 | B-score at 10 µM | actives 3.4% (n = 64,000);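 active means calcium fluorescence response, raw or row-and-column corrected B-score, differing from the plate sample mean either way at a set confidence level, mostly lower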
# * marks the source's active call; other numbers are inactive results; . = no result shown. Sampled rows, rich in hits. Any-hit rate of the full collection: about 11%.
SMILES,D1 mod,S1P3 ag,S1P1 ag-PAM,M1 ag,M1 antagonist
Cn1cc(Br)c(C(=O)NC2CCCCC2)n1,0.726,0.1,-13.6,-0.0468,-0.592
O=C(CSc1nnc(-c2ccccc2)c(-c2ccccc2)n1)N1CCOCC1,0.0269,-2.0,7.5,0.0153,0.271
Fc1ccc(Br)cc1C1C=C(c2ccc(Br)s2)Nc2ncnn21 (centres undefined),0.86,-1.1,22.0,20.2*,-0.372
Cc1ccc(OCCNS(=O)(=O)c2cccs2)cc1,-0.0101,-0.1,-13.3,-0.464,-0.212
c1cnc(N2CCN(c3ncnc4c3oc3ccccc34)CC2)nc1,4.35,0.2,-42.5,3.21*,-1.51
COC(=O)c1cc(=O)n2c(-c3ccccc3)csc2n1,0.018,-0.9,5.8,0.032,0.0223
O=C(NC(=O)c1cccc(OC(F)(F)C(F)F)c1)OC1CCS(=O)(=O)C1 (centres undefined),-0.648,0.5,-13.7,22.1*,-18.9*
Cc1cccc(N2CCN(c3nc4ccccc4n4cnnc34)CC2)c1C,0.479,-0.7,-21.4,0.59,0.357*
CC(=O)OCCNc1cc(N2CCN(C)CC2)c2noc3c2c1C(=O)c1ccccc1-3,0.0311,-0.7,-28.9,-0.534,0.00929
CC(Oc1ccc(Cl)cc1Cl)C(=O)Nc1ccc(N2CCN(C)CC2)cc1 (centres undefined),-4.82*,-0.3,.,1.28,-2.13
Cc1ccc(NC(=O)CSc2nnc(Cn3c(=O)sc4ccccc43)n2C)cc1Cl,-2.9,-0.3,3.8,-0.438,-1.34
O=c1c2ccccc2nc(N2CCN(c3ccccc3)CC2)n1Cc1ccccc1,-0.199,-1.4,13.4,-0.896,-1.1
O=C(CCCSc1nc2ccccc2[nH]1)N1CCN(c2ccccc2)CC1,-0.362,-0.8,-17.4,-0.569,0.0186
CSc1ncccc1C(=O)OCC(=O)NC1CCS(=O)(=O)C1 (centres undefined),.,-0.4,5.0,1.25,0.0801
Cc1ccc(C2/C(=C(\O)c3c(C)nc4ccccn34)C(=O)C(=O)N2CCCN2CCOCC2)o1 (centres undefined),0.0242,-0.7,1.7,-0.365,0.277
CCCN1CCCc2cc(CN)ccc21,0.014,0.9,-13.0,5.65*,-0.875
COc1ccccc1OCC(O)Cn1c(=N)n(Cc2ccccc2)c2ccccc21 (centres undefined),-4.73*,.,.,0.191,0.00716
CC(C)=CCCC(C)CN1CCC(O)CC1 (centres undefined),-0.00109,-0.9,-13.9,-0.315,0.122
Cc1ccc(CN(c2ccc(C(=O)N3CCCC3)cc2)S(C)(=O)=O)cc1,0.394,-1.0,-12.7,0.855,0.421
Cc1cc2nc(-c3ccc(SCC(=O)N4CCOCC4)nc3)[nH]c2cc1C,-2.59,.,.,11.7*,-0.575
Cc1ccc(S(=O)(=O)Nc2ccc(Br)cc2/C=N/n2cnnc2)cc1,.,-1.5,37.5,1.34,-0.542
CCOC(=O)c1nc(NCc2cccnc2)c2ccccc2n1,2.71*,-2.1,.,0.416,0.251
CCCCNc1cc(=O)n(C)c(=O)[nH]1,.,-1.0,11.1,0.249,0.733*
COC(=O)c1ccccc1S(=O)(=O)N(Cc1ccco1)Cc1cc2cc(OC)ccc2[nH]c1=O,-0.0143,-0.1,-28.8,7.72*,-0.19
COCCCNC(=O)CCN1C(=O)COc2ccccc21,0.607,-0.6,-17.2,-0.0178,0.638
SMILES,D1 mod,S1P3 ag,S1P1 ag-PAM,M1 ag,M1 antagonist
CCC1CCCCN1C(=O)CSc1nnc(-c2cccs2)o1 (centres undefined),-0.899,-0.1,23.0,.,.
Cc1ccc(-c2cc(C(=O)N3CCCC3)no2)cc1,-5.16*,-0.2,-9.4,0.632,0.947
c1cn2cc(-c3ccc4c(c3)OCO4)nc2s1,-3.58,.,.,0.442,0.15
O=C(CCn1nnc2ccccc2c1=O)NCC1CCC(C(=O)O)CC1 (centres undefined),0.376,-0.7,-28.3,0.272,-0.107
O=C(Nc1ccc2c(c1)OCCO2)NC1CCCCC1,-3.13*,-0.7,-15.2,1.01,0.438
Cc1ocnc1C(=O)Nc1ccc(Cl)cc1,-1.89*,-0.8,-6.2,-0.646,-0.417
COC(=O)c1ccsc1NC(=O)c1ccc2c(c1)OCCO2,3.79*,-1.2,-10.3,1.44,0.284
CCCCn1c2nc3ccccc3nc2c2c(=N)oc(C)nc21,6.58*,.,.,3.95*,-0.199
O=C(O)C1CCCN1C(=O)Oc1ccccc1 (centres undefined),-2.55*,-0.3,-10.1,-0.808,0.0744

# Screens deposited in PubChem BioAssay by several laboratories.
